ChEMBL document CHEMBL1154414, “In vitro and in vivo activities of T-705 against arenavirus and bunyavirus infections” (Antimicrob Agents Chemother, 2007)

Legend:
Junin virus = assay: Antiviral activity against Junin virus Candid-1 in Vero cells assessed as inhibition of virus-induced visual cytopathic effect after 7 to 8 days; format: functional, organism-based; details: Mammarenavirus juninense, Candid-1, Vero
Pichinde virus [1] = assay: Antiviral activity against Pichinde virus An 4763 infected Syrian golden hamster assessed as mean viral titer per 0.1 g of liver at 40 mg/kg, po twice daily for 7 days administered 4 hrs before viral-challenge measured on day 7 of viral infection; format: functional
Summary of the method: (§1)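 Hamsters (groups of 15, placebo 25-30) were dosed orally by gavage twice daily (drug suspended in 0.4% CMC) after bilateral intraperitoneal challenge with 65 PFU. Five per group were killed on day 7. Liver homogenate or serum was serially diluted onto triplicate B-SC-1 wells, CPE was read at 6-8 days, and the 50% endpoint was taken. Range was 2.8-9.5 log10 CCID50/0.1 g or 0.1 ml, with undetectable assigned <2.8.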

Punta Toro virus [2] = assay: Antiviral activity against Punta Toro virus Adames infected Syrian golden hamster assessed as mean viral titer per 0.1 mL of serum at 30 mg/kg, po twice daily administered 4 hrs before viral challenge measured on day 4 of viral infection; format: functional
Summary of the method: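 Hamsters received twice-daily oral gavage doses (0.4% CMC) after subcutaneous challenge with 50 PFU. Five per group were killed on day 3 or 4. Liver homogenate or serum was serially diluted onto triplicate LLC-MK2 wells, CPE was read at 6-8 days, and the 50% endpoint was taken. Range was 2.8-9.5 log10 CCID50/0.1 g or 0.1 ml, with undetectable assigned <2.8.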

Pichinde virus [3] = assay: Antiviral activity against Pichinde virus An 4763 infected Syrian golden hamster assessed as animals with detectable virus level in liver at 40 mg/kg, po twice daily for 7 days administered 4 hrs before viral-challenge measured on day 7 of viral infection; format: functional
Punta Toro virus [4] = assay: Antiviral activity against 5000 PFU Punta Toro virus Adames infected C57BL/6 mouse assessed as mean viral titer per 0.1 g of liver at 10 mg/kg, po twice daily administered 24 hrs post viral challenge measured on day 3 of viral infection; format: functional
Summary of the method: (§2)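 Mice were infected subcutaneously with PTV and dosed by oral gavage twice daily; 5 per group (10 placebo) were killed on day 3 or 4. Liver homogenate or serum was serially diluted onto triplicate LLC-MK2 monolayers, and CPE was read 6–8 days later. 50% endpoints gave log10 CCID50 per 0.1 g liver or 0.1 ml serum. Detection range was 2.8–9.5; undetectable samples were assigned <2.8.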

Punta Toro virus [5] = assay: Antiviral activity against Punta Toro virus Adames infected Syrian golden hamster assessed as mean serum ALT levels at 30 mg/kg, po twice daily administered 4 hrs before viral challenge measured on day 4 of viral infection; format: functional
Summary of the method: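 Hamsters were challenged subcutaneously with 50 PFU and dosed twice daily by oral gavage in 0.4% CMC. Five per group were sacrificed on day 3 or 4. Livers were scored 0-4 for icterus, and serum ALT was measured by kinetic assay against three sham-infected baseline animals.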

Punta Toro virus [6] = assay: Antiviral activity against 500 PFU Punta Toro virus Adames infected C57BL/6 mouse assessed as mean viral titer per 0.1 g of liver at 10 mg/kg, po twice daily administered 24 hrs post viral challenge measured on day 3 of viral infection; format: functional; summary of the method: as §2
Pichinde virus [7] = assay: Antiviral activity against Pichinde virus An 4763 infected Syrian golden hamster assessed as animals with detectable virus level in serum at 20 mg/kg, po twice daily for 7 days administered 24 hrs post viral-challenge measured on day 7 of viral infection; format: functional; summary of the method: as §1
Punta Toro virus [8] = assay: Antiviral activity against 5000 PFU Punta Toro virus Adames infected C57BL/6 mouse assessed as mean viral titer per 0.1 g of liver at 30 mg/kg, po twice daily administered 24 hrs post viral challenge measured on day 3 of viral infection; format: functional; summary of the method: as §2
Punta Toro virus [9] = assay: Antiviral activity against 500 PFU Punta Toro virus Adames infected C57BL/6 mouse assessed as mean day of death at 30 mg/kg, po twice daily for 5 days administered 24 hrs post viral challenge; format: functional
Summary of the method: (§3)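 Groups of 15 mice (25–30 placebo) were inoculated subcutaneously with PTV. Drug in 0.4% carboxymethylcellulose was given by oral gavage twice daily.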

Punta Toro virus [10] = assay: Antiviral activity against 50 PFU Punta Toro virus Adames infected C57BL/6 mouse assessed as mean day of death at 30 mg/kg, po twice daily for 5 days administered 24 hrs post viral challenge; format: functional; summary of the method: as §3
Pichinde virus [11] = assay: Antiviral activity against Pichinde virus An 4763 infected Syrian golden hamster assessed as animals with detectable virus level in liver at 50 mg/kg, po twice daily for 7 days administered 24 hrs post viral-challenge measured on day 7 of viral infection; format: functional; summary of the method: as §1
Punta Toro virus [12] = assay: Antiviral activity against Punta Toro virus Adames infected Syrian golden hamster assessed as animals with detectable virus level in liver at 30 mg/kg, […] measured on day 4 of viral infection; format: functional; details: route oral
Pichinde virus [13] = assay: Antiviral activity against Pichinde virus An 4763 infected Syrian golden hamster assessed as mean day of death at 50 mg/kg, po twice daily for 7 days administered 24 hrs post viral-challenge; format: functional
Summary of the method: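 Groups of 15 hamsters (placebo 25-30) were challenged intraperitoneally (bilateral, 65 PFU) and dosed twice daily by oral gavage in 0.4% CMC for 5 to 7 days.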

Punta Toro virus [14] = assay: Antiviral activity against Punta Toro virus Adames infected Syrian golden hamster assessed as animals with detectable virus level in serum at 30 mg/kg, […] measured on day 4 of viral infection; format: functional; details: route oral
La Crosse virus = assay: Antiviral activity against La Crosse virus assessed as inhibition of virus-induced visual cytopathic effect after 3 to 5 days; format: functional, organism-based
Summary of the method: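 Virus diluted in 2% FBS medium was added with half-log drug dilutions at infection. Plates were incubated at 37°C, 5% CO2, until maximal CPE in infected controls, then scored visually 3–5 days post-infection. EC50 was derived by regression analysis.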

Pichinde virus [15] = assay: Antiviral activity against Pichinde virus An 4763 infected Syrian golden hamster assessed as mean viral titer per 0.1 mL of serum at 40 mg/kg, po twice daily for 7 days administered 4 hrs before viral-challenge measured on day 7 of viral infection; format: functional
Punta Toro virus [16] = assay: Antiviral activity against 500 PFU Punta Toro virus Adames infected C57BL/6 mouse assessed as mean viral titer per 0.1 mL of serum at 30 mg/kg, po twice daily administered 24 hrs post viral challenge measured on day 3 of viral infection; format: functional; summary of the method: as §2
Pichinde virus [17] = assay: Antiviral activity against Pichinde virus An 4763 infected Syrian golden hamster assessed as mean viral titer per 0.1 mL of serum at 50 mg/kg, po twice daily for 7 days administered 24 hrs post viral-challenge measured on day 7 of viral infection; format: functional; summary of the method: as §1
Punta Toro virus [18] = assay: Antiviral activity against 50 PFU Punta Toro virus Adames infected C57BL/6 mouse assessed as mean serum ALT levels at 10 mg/kg, po twice daily administered 24 hrs post viral challenge measured on day 3 of viral infection; format: functional
Summary of the method: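 Subcutaneous PTV infection was followed by oral gavage twice daily with drug suspended in 0.4% CMC. Serum was collected from 5 sacrificed mice per group (10 placebo) on day 3 or 4. ALT activity was measured by kinetic assay, and sham-infected mice set the baselines.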

Punta Toro virus [19] = assay: Antiviral activity against 50 PFU Punta Toro virus Adames infected C57BL/6 mouse assessed as mean day of death at 10 mg/kg, po twice daily for 5 days administered 24 hrs post viral challenge; format: functional; summary of the method: as §3
Tacaribe virus = assay: Antiviral activity against Tacaribe virus TRVL11573 in Vero cells assessed as inhibition of virus-induced visual cytopathic effect after 7 to 8 days; format: functional, organism-based; details: Mammarenavirus tacaribeense
Summary of the method: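 Subconfluent (50-70%) Vero cells were infected with virus in 2% FBS medium at the CCID50 giving maximal CPE. Half-log drug dilutions were added at infection. EC50 was obtained by regression analysis.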

Row | SMILES | EC50 (Junin virus) [µM] | log10CCID50 (Pichinde virus [1]) | log10CCID50 (Punta Toro virus [2]) | Activity (Pichinde virus [3]) [%] | log10CCID50 (Punta Toro virus [4]) | Activity (Punta Toro virus [5]) [IU/L] | log10CCID50 (Punta Toro virus [6]) | Activity (Pichinde virus [7]) [%] | log10CCID50 (Punta Toro virus [8]) | Activity (Punta Toro virus [9]) [days] | Activity (Punta Toro virus [10]) [days] | Activity (Pichinde virus [11]) [%] | Activity (Punta Toro virus [12]) [%] | Activity (Pichinde virus [13]) [days] | Activity (Punta Toro virus [14]) [%] | EC50 (La Crosse virus) [µM] | log10CCID50 (Pichinde virus [15]) | log10CCID50 (Punta Toro virus [16]) | log10CCID50 (Pichinde virus [17]) | Activity (Punta Toro virus [18]) [IU/L] | also measured
1 | NC(=O)c1nc(F)cnc1O [FAVIPIRAVIR] | 5 | <3.2 | <4.5 | 20 | <2.9 | 25 | <2.8 | 100 | <2.9 | 5 | >21 | 100 | 40 | >21 | 40 | 32 | <3 | <5.1 | <5.1 | 3273 | Activity (Punta Toro virus [19]): 5.8 days; EC50 (Tacaribe virus): 6 µM
2 | NC(=O)c1ncn([C@@H]2O[C@H](CO)[C@@H](O)[C@H]2O)n1 [RIBAVIRIN] | 11 | <3.2 | <2.8 | 20 | <2.8 | 13 | <2.9 | 80 | <2.9 | 5.3 | >21 | 100 | 0 | >21 | 0 | 70 | <3 | <5 | <3.5 | 846 | Activity (Punta Toro virus [19]): 5.3 days; EC50 (Tacaribe virus): 10 µM
